Assay results published in ChEMBL document CHEMBL3804796, “Discovery of Novel 3,3-Disubstituted Piperidines as Orally Bioavailable, Potent, and Efficacious HDM2-p53 Inhibitors” (ACS Med Chem Lett, 2016).

Test system: A549
Experiment: Antitumor activity against human A549 cells xenografted in nude mouse assessed as tumor growth inhibition at 200 mg/kg, po qd continuously for 30 days relative to control
Assay type: functional
Details: 720 h, read-out: TGI
Procedure, shortened: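 Mice bearing A549 NSCLC xenografts. The test agent was given orally, either daily or intermittently (daily for 3 days, then 4 days off). Paclitaxel was given at 20 mg/kg ip weekly, alone or in combination. Read-out was tumor growth inhibition.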

CCC[C@H]1N(C(=O)c2cnccc2C(F)(F)F)CCC[C@@]1(Oc1csc(C(F)(F)F)c1)C(=O)N1CCN(c2ccccc2OCCCC(=O)O)CC1
inhibition in vivo at 200 mg/kg: 75%
